# PKD1 kinase inh: inhibitors of human PKD1 kinase, biochemical, fluorescence polarization. PKD1 kinase fluorescence polarization assay. AID 797, 2007. Serine/threonine-protein kinase D1 (Homo sapiens), Q15139. inhibition, % (no concentration beside the values). actives 0.056% (n = 200,000); in the data active = inhibition above about 50%
# PP5 primary: PP5 phosphatase inhibitors, primary screen, biochemical, fluorescence; purified PP5c, OMFP substrate fluorescence; actives 0.18% (n = 320,000); AID 1987, 2009; inhibition, % at 6.7 µM; Serine/threonine-protein phosphatase 5 (Homo sapiens), P53041;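 active = inhibition above the campaign's mean inhibition across all tested compounds plus 3 SD, cut at about 9.5% in these data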;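 also: 0% = DMSO only and 100% = 100 µM cantharidin control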
# PP1 counter: PP1-alpha phosphatase inhibitors, primary screen, counter-screen for PP5 inhibitor project, biochemical, fluorescence, OMFP substrate, single point. purified PP1alpha. inhibition, % at 6.7 µM. actives 0.9% (n = 320,000);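 active = inhibition above the mean inhibition of all tested compounds plus 3 SD, computed separately for each screening campaign, cut at about 15% in these data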
# Target sequence (P62136 whole entry, looked up): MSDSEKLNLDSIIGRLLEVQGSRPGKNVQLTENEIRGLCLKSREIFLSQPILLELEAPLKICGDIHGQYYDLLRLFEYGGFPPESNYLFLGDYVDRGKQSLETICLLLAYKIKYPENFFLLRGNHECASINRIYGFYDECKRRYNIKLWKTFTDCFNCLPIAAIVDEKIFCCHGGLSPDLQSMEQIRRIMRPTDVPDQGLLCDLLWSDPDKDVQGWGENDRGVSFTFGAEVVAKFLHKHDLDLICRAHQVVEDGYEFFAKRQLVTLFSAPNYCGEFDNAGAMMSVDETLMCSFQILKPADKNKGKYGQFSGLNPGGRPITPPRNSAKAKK
# Hsp70 act: Hsp70 transcriptional activators, primary screen, cell-based, HeLa, Hsp70 promoter luciferase, luminescence, 10 µM | HeLa Hsp70 promoter luciferase reporter; scaled: vehicle 0, proteasome-inhibitor control 100% | AID 1203, 2008 | actives 0.04% (n = 200,000) | activation, % at 10 µM;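 active = activation above the mean across all tested compounds plus 3 SD, cutoff set per campaign, cut at about 5.5% in these data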;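 also: 100% = MG132 at 30 µM as the positive control and 0% = DMSO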
# p97 ATPase inh: inhibitors of human p97 ATPase, primary screen, biochemical | Transitional endoplasmic reticulum ATPase (Homo sapiens), P55072 | recombinant p97 ATPase, Kinase-Glo ATP luminescence, 3 h | inhibition, % at 8 µM | actives 0.42% (n = 220,000); in the data active = inhibition above about 15%;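 also: 0% = DMSO vehicle and 100% = wells lacking enzyme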
# RBBP9 inhibitor: human RBBP9 inhibitors, primary screen, biochemical, fluorescence polarization, FP-Rh probe, HTS; actives 0.2% (n = 220,000); recombinant RBBP9; inhibition, % at 7.94 µM;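 active = inhibition above the campaign mean of all tested compounds plus 3 SD, cut at about 14% in these data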;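 also: plate controls were DMSO wells with RBBP9 for no effect and wells lacking RBBP9 protein for full effect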
# Target sequence (O75884 whole entry, looked up): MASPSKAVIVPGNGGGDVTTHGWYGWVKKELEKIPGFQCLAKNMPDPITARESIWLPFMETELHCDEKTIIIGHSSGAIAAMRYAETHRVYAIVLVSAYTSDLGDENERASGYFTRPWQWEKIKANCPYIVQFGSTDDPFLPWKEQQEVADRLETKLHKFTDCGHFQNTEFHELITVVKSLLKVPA
#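 Measured by: FP readout at 525/598 nm; material: recombinant human RBBP9; also added: Serine-hydrolase probe FP-Rh, 375 nM pre-mixing; medium: Tris buffer pH 8.0, NaCl, Pluronic; replication: one well per compound; doses: one concentration, 7.94 µM nominal, 0.794% DMSO; timing: preincubation 30 min plus labeling 45 min at 25 °C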
# RBBP9 confirm: human RBBP9 inhibitors, retest, confirmation, biochemical, fluorescence polarization, FP-Rh probe, triplicate. shares compounds with RBBP9 inhibitor. recombinant RBBP9. actives 36% (n = 410). inhibition, % at 7.94 µM. AID 1537, 2009;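 active = inhibition above the hit cutoff derived for the primary screen, cut at about 15% in these data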;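 also: 0% = RBBP9 with DMSO and 100% = wells lacking RBBP9 protein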
# An asterisk follows results filed as active; . = no result given. In the library only some 1.5% were active in any assay of this set; here they are far more common.
SMILES,PKD1 kinase inh,PP5 primary,PP1 counter,Hsp70 act,p97 ATPase inh,RBBP9 inhibitor,RBBP9 confirm
CCC(=O)Oc1ccc2c(C)cc(=O)oc2c1C(=O)CC,.,3.3,-1.8,.,6.6,18.3*,11.4
Cc1ccc2cc(CCNC(=O)c3cccs3)c(=O)[nH]c2c1C,-2.7,-1.1,0.5,0.1,-1.2,-8.3,.
CC1CN(Cc2c(O)ccc3c2oc(=O)c2ccccc23)CC(C)O1 (stereo unspecified),.,0.0,2.3,.,2.5,19.0*,63.3*
C/C(=C\C(=O)c1cccnc1)Nc1ccc(O)cc1,-3.8,-4.9,-6.1,-0.1,13.5,42.8*,9.9
CCC/C(=N\NC(=O)c1csc(C)c1C)c1cccs1,-12.0,1.4,5.2,0.2,3.6,16.2*,11.7
CCOC(=O)c1c(NC(C)=O)sc2c1C1CCN2CC1,-1.7,0.8,1.1,0.1,-1.8,-10.2,.
CCCCSc1cnn(-c2ccccc2)c(=O)c1SCCCC,0.0,1.9,2.0,0.0,-4.0,15.6*,-2.8
Cc1ccc(C(=O)NCC(=O)NCC(=O)OCc2ccc(F)cc2)cc1,0.3,-1.0,-0.3,-0.3,-0.6,-3.9,.
Cc1ccc2cc(CCNC(=O)c3cccs3)c(=O)[nH]c2c1,-10.0,-0.9,-5.0,0.1,5.8,15.9*,11.0
Cc1nc2c(C(=O)NCc3ccccc3)c[nH]n2c(=O)c1Cl,2.3,-1.1,2.1,-0.4,3.9,-6.3,.
O=C(Nc1cccc(Cl)c1)Nc1sccc1-c1nc2ccccc2s1,.,1.0,10.8,.,2.5,14.7*,19.4*
O=C(CCc1ccccc1)NC1(Cc2ccccc2)CCN(CCCc2ccccc2)C1=O (stereo unspecified),.,0.9,-0.3,.,.,.,.
Cc1cccnc1Nc1nc(-c2ccc(O)c(O)c2)cs1,7.1,8.0,0.9,0.1,1.3,25.4*,55.2*
CCOc1ccccc1CNCC1CCCO1 (stereo unspecified),.,-3.8,2.0,.,.,.,.
O=[N+]([O-])c1ccc(N2CCN(S(=O)(=O)c3ccccc3)CC2)cc1NCc1cccnc1,-12.4,3.9,9.8,-0.1,5.5,9.2,.
COc1ccc(Cn2c(C(F)(F)F)ccc(C(N)=O)c2=O)cc1,1.4,1.2,-0.1,-0.1,1.1,-4.2,.
C#CCOCCOCCOCCNc1nc(N2CCN(C(=O)CCCCCCCCCCNC(=O)[C@@H](CCC(=O)O)n3cc(CCCCCN)nn3)CC2)nc(N2CCN(C(=O)CCCCCCCCCCNC(=O)[C@H]([C@@H](C)CC)n3cc(CCCCCN)nn3)CC2)n1,.,0.7,12.6,.,.,.,.
Cc1ccccc1C(=O)OCC(=O)N(C)c1c(N)n(Cc2ccccc2)c(=O)[nH]c1=O,.,0.0,-6.7,.,.,.,.
COc1cc(/C=N/Nc2ccc(C(F)(F)F)cn2)cc(OC)c1O,4.9,.,.,-0.1,-1.2,17.1*,15.3*
NC(=O)COC(=O)C12CC3CC(CC(O)(C3)C1)C2,-1.7,2.2,-4.5,-0.2,-2.0,50.9*,1.9
O=C(O)/C=C/C(=O)NC1CCC(CC2CCC(NC(=O)/C=C/C(=O)O)CC2)CC1 (stereo unspecified),-6.2,0.8,-6.2,-0.2,4.1,20.6*,9.2
Cc1ccc(N(CC(=O)N/N=C/c2cc(C)n(-c3ccccc3)c2C)S(C)(=O)=O)c(C)c1,-5.1,0.9,1.9,-0.2,1.6,16.6*,2.8
CCOc1ccc(OCC(O)CNC2CCN(Cc3ccccc3)CC2)cc1 (stereo unspecified),-13.6,1.1,-3.4,-0.4,-0.6,-2.2,.
CCCOc1cccc(C2C(C(=O)c3ccc(C)o3)=C(O)C(=O)N2CCN2CCOCC2)c1 (stereo unspecified),.,-0.1,5.9,.,.,.,.
COc1ccccc1NS(=O)(=O)c1ccc2oc(SC(C)C(=O)N3CCNC3=O)nc2c1 (stereo unspecified),.,2.3,-0.9,.,.,.,.
SMILES,PKD1 kinase inh,PP5 primary,PP1 counter,Hsp70 act,p97 ATPase inh,RBBP9 inhibitor,RBBP9 confirm
C=CCN=c1scc(C)n1/N=C/c1ccc(O)c(O)c1,-2.2,0.6,1.4,-0.1,2.2,23.0*,24.2*
Cc1ccc2c(c1)c1cccc3c1n2CCN3CCC(N)=O,-11.7,0.7,-0.6,0.6,8.6,17.0*,13.6
COc1ccc(OC)c(-n2c(C)cc(C=O)c2C)c1,-1.1,2.4,-1.0,-0.3,3.5,-4.5,.
Cc1cccc(C(=O)OC(C)C(=O)Nc2ccc(S(=O)(=O)Nc3ncccn3)cc2)c1C (stereo unspecified),.,3.5,0.5,.,.,.,.
CC(=O)C(=Nc1ccccc1Cl)NNc1ccc(Cl)cc1,-2.8,4.6,2.3,0.2,-1.8,37.5*,6.0
COc1ccc(/C=N/NC(=O)c2nc(-c3ccccc3)n(-c3ccccc3)n2)cc1,-3.1,2.7,1.5,-0.3,2.8,-4.1,.
CCOC(=O)C1CCN(c2nc(N)c3c(N)nc(SCC(=O)O)cc3c2C#N)CC1,.,.,.,.,54.7*,17.3*,39.3*
O=C(NN=C1CCCC1)c1ccccc1OCCOc1ccccc1,10.3,-0.5,6.3,-0.3,6.2,23.0*,2.6
O=C(NCc1cccnc1)C(=O)N/N=C/c1ccc([N+](=O)[O-])cc1,0.7,-2.1,-2.0,-0.2,-1.2,-9.6,.
O=C(NCCC1CCCCN1S(=O)(=O)c1ccc(F)cc1)C(=O)NCc1ccncc1 (stereo unspecified),.,0.0,-8.8,.,.,.,.
CN=c1scc(-c2ccco2)n1/N=C/c1ccc(O)c(O)c1,-1.6,.,.,0.0,6.4,25.9*,5.6
CC(C)NC(=O)CCS(=O)(=O)c1ccc(Br)s1,3.9,1.2,-2.7,-0.3,4.4,18.2*,3.1
Cc1ccc(-n2ncc3c2CCCC3NC(=O)CCCN2CCCCC2=O)cc1C (stereo unspecified),.,-2.3,-1.0,.,.,.,.
O=C(Oc1ccc(-c2cnc3ccccc3n2)cc1)c1ccc(Br)o1,-5.1,1.5,10.5,-0.1,1.6,16.9*,-4.2
COc1ccc(NC(=O)C2CSC3c4ccccc4C(=O)N23)cc1 (stereo unspecified),-9.5,0.1,0.6,0.1,5.6,14.4*,2.5
O=C1NCCN1CCNS(=O)(=O)c1cc(C(F)(F)F)cc(C(F)(F)F)c1,.,-0.9,-1.6,.,.,.,.
CC(OC(=O)Cc1n[nH]c(=O)c2ccccc12)C(=O)Nc1ccc(F)cc1Cl (stereo unspecified),.,-1.8,-3.8,.,.,.,.
COc1ccccc1N(C)S(=O)(=O)c1ccc(C(=O)N(C)Cc2ccc(Cl)s2)cc1,.,2.5,0.6,.,.,.,.
CC(Oc1ccc(Br)cc1)C(=O)NCc1ccccn1 (stereo unspecified),7.7,-1.7,1.3,-0.3,0.2,-5.9,.
Clc1ccc(-c2nn3c(-c4ccccc4)nnc3s2)cc1,-14.4,2.6,3.2,0.2,2.4,17.4*,6.0
COc1ccc(OCC(=O)c2c[nH]c3ccccc23)cc1,1.2,2.2,-3.8,-0.1,3.5,-6.5,.
COc1ccc(Nc2cc(Cl)nc(N)n2)cc1OC,9.2,2.6,-0.8,-0.3,-0.2,5.2,.
